One data set has as its target T1, h-NTPDase3 (Homo sapiens, UniProt O75355).
T1 sequence (O75355 1-529): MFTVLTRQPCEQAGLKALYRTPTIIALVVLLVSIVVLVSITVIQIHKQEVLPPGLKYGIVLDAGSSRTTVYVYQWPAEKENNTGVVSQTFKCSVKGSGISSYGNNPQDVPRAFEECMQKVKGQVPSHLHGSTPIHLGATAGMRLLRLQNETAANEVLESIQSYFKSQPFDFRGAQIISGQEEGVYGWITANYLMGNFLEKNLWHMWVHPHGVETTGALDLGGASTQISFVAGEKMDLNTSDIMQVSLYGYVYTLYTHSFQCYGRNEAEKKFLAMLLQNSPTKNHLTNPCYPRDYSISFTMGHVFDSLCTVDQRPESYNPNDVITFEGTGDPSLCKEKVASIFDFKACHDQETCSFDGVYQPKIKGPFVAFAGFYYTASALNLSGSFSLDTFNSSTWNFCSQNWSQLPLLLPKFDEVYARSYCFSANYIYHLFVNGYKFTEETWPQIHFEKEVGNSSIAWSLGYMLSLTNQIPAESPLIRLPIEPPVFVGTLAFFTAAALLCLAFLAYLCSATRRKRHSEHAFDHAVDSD
Kind of data set: h-NTPDase activity assay. Format: biochemical. Particulars: for inhibition at 100 µM: read-out: % Inhibition h-NTPDase3. In short, it runs like this: (§1)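 Human NTPDase1, -2, -3 or -8 came from COS-7 cells transfected with plasmids via Lipofectamine, harvested at 44–48 h, sonicated and cleared of nuclei, with protein measured by Bradford. Enzyme per well was 12, 37, 43 or 63 ng respectively. Compound (0.1 mM final) was pre-incubated 10 min at 37 °C in 50 mM Tris–HCl, 5 mM CaCl2, pH 7.4. The reaction was started with ATP (100 µM), run 15 min, and stopped with malachite green; Pi was read at 630 nm.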

A further data set concerns the target T2, h-e5’NT (Homo sapiens, UniProt P21589).
T2 sequence (P21589 27-574): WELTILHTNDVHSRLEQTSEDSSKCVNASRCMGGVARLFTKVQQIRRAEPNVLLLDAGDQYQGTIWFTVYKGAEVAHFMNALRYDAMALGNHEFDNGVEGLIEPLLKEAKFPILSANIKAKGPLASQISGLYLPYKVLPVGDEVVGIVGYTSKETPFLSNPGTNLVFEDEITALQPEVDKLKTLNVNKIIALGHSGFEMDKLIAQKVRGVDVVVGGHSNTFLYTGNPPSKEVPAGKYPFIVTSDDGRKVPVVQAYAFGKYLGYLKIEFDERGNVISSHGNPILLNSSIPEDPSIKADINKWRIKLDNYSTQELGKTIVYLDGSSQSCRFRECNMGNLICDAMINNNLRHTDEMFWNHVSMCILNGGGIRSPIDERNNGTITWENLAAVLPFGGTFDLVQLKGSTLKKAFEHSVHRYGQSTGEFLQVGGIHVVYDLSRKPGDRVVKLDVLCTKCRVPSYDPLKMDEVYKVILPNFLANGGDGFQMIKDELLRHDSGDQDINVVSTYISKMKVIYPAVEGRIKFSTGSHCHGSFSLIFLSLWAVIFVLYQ
Kind of data set: h-e5’NT activity assay. Format: biochemical. The settings on record: for inhibition at 100 µM: read-out: % Inhibition h-e5’NT. In short, it runs like this:
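Human ecto-5′-nucleotidase from transfected COS-7 cells was pre-incubated 10 min at 37 °C with compound (0.1 mM final) in 50 mM Tris–HCl with MgCl₂ and CaCl₂, pH 7.4. The reaction was started with AMP (2 mM solution as added) and run 20 min at 37 °C. Released phosphate was detected with malachite green at 630 nm, in triplicate.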

In data set [1] the test system is A549 human lung carcinoma cells. Kind of data set: Fluorescence microscopy of treated cells. The class given is cell-based. Particulars: A549, 10 μM, 24 h incubation.
A further data set relates to h-NTPDases. Kind of data set: h-NTPDase activity assay, all four isoenzymes. Format: biochemical, human. Summed up:
as §1

Data set [2] deals with MCF-7 breast cancer cells. Kind of data set: MTT assay. The class given is cell-based, human. The settings on record: MCF-7, 100 μM, 24 h, 100 µM. In general terms: Tetrazolium dyes change colour on reduction, which living cells bring about.

“Also recorded” adds a separate entry of the source.

For the compound `O=C(NCc1ccc(F)cc1)c1ccc2ncccc2c1` [Compound 4b, N-(4-fluorobenzyl)quinoline-6-carboxamide], on h-NTPDase3, the half-inhibitory concentration (IC50) stood at 350 ± 170 nM and the inhibition at 100 µM worked out at 67.8%. Besides, the inhibition at 100 µM on h-e5’NT amounted to 37%.
For `Cc1ccc(CNC(=O)c2ccc3ncccc3c2)cc1` [Compound 4c, N-(4-methylbenzyl)quinoline-6-carboxamide], the results for the IC50 on h-NTPDase3 and at h-e5’NT were 670 ± 270 nM and 190 ± 10 nM, respectively. The inhibition at 100 µM at h-NTPDase3 was found to be 78.4%; at h-e5’NT, 50.7%.
As for `O=C(Nc1c(F)cccc1F)c1ccc2ncccc2c1` [Compound 4d, N-(2,6 difluorophenyl)quinoline-6-carboxamide], at h-NTPDase3, half-maximal inhibition (IC50) was put at 820 ± 70 nM and the inhibition at 100 µM turned out to be 58.4%. The inhibition at 100 µM on h-e5’NT came to 35.6%. In addition, the “cytotoxicity seen in bright-field images” value in data set [1] was “no signs of cytotoxicity”.
For `O=C(Nc1ccc(F)cc1F)c1ccc2ncccc2c1` [Compound 4e, N-(2,4 difluorophenyl)quinoline-6-carboxamide], the inhibition at 100 µM on h-NTPDase3 stood at 40.2%. On h-e5’NT, the IC50 was 540 ± 90 nM and the inhibition at 100 µM was 66.9%. In the data set with h-NTPDases, the “activity against all four h-NTPDase isoenzymes” value (“activity” for short) is “poor activity; also recorded: inactive”.
On to `O=C(Nc1ccccn1)c1ccc2ncccc2c1` [Compound 4g, N-(pyridin-2-yl)quinoline-6-carboxamide], for which, at h-NTPDase3, the IC50 came out at 320 ± 50 nM and the inhibition at 100 µM came out at 81.7%. At h-e5’NT, the IC50 is 340 ± 70 nM and the inhibition at 100 µM turned out to be 82%.
With `O=C(Nc1ccccc1I)c1ccc2ncccc2c1` [Compound 4h, N-(2-iodophenyl)quinoline-6-carboxamide], the IC50 came out at 880 ± 290 nM against h-NTPDase3 and 390 ± 100 nM on h-e5’NT. Further, the inhibition at 100 µM stood at 85% at h-NTPDase3 and 87% at h-e5’NT.
For the compound `O=C(Nc1ccc(I)cc1)c1ccc2ncccc2c1` [Compound 4k, N-(4-Iodophenyl)quinoline-6-carboxamide], the inhibition at 100 µM was determined as 38.5% on h-NTPDase3 and 28.4% at h-e5’NT. Moreover, the “% Viability” value in data set [2] was found to be 43.1%. The “activity” value in the data set on h-NTPDases is “poor activity”.
`Cc1ccc(F)cc1NC(=O)c1ccc2ncccc2c1` [Compound 4l, N-(5-fluoro 2-methylphenyl)quinoline-6-carboxamide]: the inhibition at 100 µM at h-NTPDase3 came out at 36.1%. At h-e5’NT, the IC50 amounted to 470 ± 260 nM and the inhibition at 100 µM was determined as 61%. Also, the “activity” value in the data set on h-NTPDases was “poor activity”.

The term IC50 denotes the midpoint of a concentration-inhibition curve. A high value points to lower potency. For orientation: inhibition means how much of the control response was suppressed.

For the origin of these results see publication PMC13022283 (Scientific Reports, 2026).
